Results as given in ChEMBL document CHEMBL3616379, “From carbohydrates to drug-like fragments: Rational development of novel α-amylase inhibitors” (Bioorg Med Chem, 2015).
One block for each compound: values may come before it. Activity calls are given as the source filed them. The rule behind the calls is not given here.

Key:
[1] = molecular target: T1, Pancreatic alpha-amylase (Homo sapiens, UniProt P04746); experiment: Inhibition of human pancreatic alpha-amylase assessed as hydrolysis of G3F by Dixon plot analysis
T1 sequence (P04746 whole entry): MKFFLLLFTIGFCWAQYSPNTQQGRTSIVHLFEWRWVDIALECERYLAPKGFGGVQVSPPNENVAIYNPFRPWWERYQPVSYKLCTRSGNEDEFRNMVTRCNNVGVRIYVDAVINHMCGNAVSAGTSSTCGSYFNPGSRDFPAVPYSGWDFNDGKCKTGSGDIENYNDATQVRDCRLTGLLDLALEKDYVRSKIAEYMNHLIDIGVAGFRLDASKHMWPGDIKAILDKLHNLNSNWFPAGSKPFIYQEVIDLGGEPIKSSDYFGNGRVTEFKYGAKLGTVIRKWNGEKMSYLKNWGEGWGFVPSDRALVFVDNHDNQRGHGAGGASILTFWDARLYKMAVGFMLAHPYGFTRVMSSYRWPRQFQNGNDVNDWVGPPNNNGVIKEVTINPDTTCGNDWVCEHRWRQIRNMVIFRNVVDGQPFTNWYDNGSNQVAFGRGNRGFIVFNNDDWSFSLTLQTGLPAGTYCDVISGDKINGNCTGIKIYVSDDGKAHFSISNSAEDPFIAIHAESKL

[2] = molecular target: T1, Pancreatic alpha-amylase; experiment: Inhibition of human pancreatic alpha-amylase expressed in Pichia pastoris using amylase as substrate preincubated with substrate for 10 mins followed by protein addition measured every 5 mins
[3] = molecular target: T2, Alpha-amylase 1A (Homo sapiens, UniProt P0DUB6); experiment: Non-competitive inhibition of human salivary alpha-amylase using GalG2CNP as substrate assessed as CNP liberation by Lineweaver-Burk plot analysis
T2 sequence (P0DUB6 whole entry): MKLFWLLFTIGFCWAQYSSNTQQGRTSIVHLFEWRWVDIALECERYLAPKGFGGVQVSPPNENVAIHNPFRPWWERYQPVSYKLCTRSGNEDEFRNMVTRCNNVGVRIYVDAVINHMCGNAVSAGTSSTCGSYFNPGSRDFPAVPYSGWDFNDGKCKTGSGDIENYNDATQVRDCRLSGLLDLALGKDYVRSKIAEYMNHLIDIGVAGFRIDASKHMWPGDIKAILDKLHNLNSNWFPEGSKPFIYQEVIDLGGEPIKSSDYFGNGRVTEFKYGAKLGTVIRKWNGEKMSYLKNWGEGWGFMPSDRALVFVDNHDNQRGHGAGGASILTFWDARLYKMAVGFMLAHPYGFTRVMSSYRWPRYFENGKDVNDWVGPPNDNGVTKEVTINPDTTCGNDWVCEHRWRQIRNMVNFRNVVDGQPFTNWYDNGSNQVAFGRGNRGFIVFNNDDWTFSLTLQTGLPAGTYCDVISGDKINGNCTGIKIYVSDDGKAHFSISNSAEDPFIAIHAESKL
Procedure, shortened: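 Same HSA/GalG2CNP system: 2 nM enzyme, 0.75-4 mM substrate, 50 mM MES pH 6.0 with Ca(OAc)2, NaCl, NaN3, 37°C, CNP followed continuously at 400 nm, inhibitor added from DMSO. Inhibition type was assigned from Lineweaver-Burk plots.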

[4] = molecular target: T3, Pancreatic alpha-amylase (Homo sapiens) (UniProt P04746); experiment: Inhibition of human pancreatic alpha-amylase using CNPG3 as substrate at 50 mM by spectrophotometric analysis in presence of 20 mM MeG2F as donor compound and 50 mM 5FIdoF as acceptor compound relative to control
T3 sequence (whole entry): T1 sequence (P04746 whole entry)

[5] = Inhibition of Escherichia coli MurC ligase after 15 mins by Malachite green assay
[6] = molecular target: T2, Alpha-amylase 1A; experiment: Inhibition of human salivary alpha-amylase using GalG2CNP as substrate by UV-Vis spectrophotometric analysis; settings: read-out: IC50
[7] = molecular target: T4, Alpha-amylase 1A (Homo sapiens) (UniProt P0DUB6); experiment: Competitive inhibition of human salivary alpha-amylase using GalG2CNP as substrate by Lineweaver-Burk plot analysis
T4 sequence (whole entry): T2 sequence (P0DUB6 whole entry)
Procedure, shortened: (§1)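 Inhibition mode assigned from Lineweaver-Burk plots. Human salivary α-amylase (2 nM) started reactions containing GalG2CNP (0.75–4 mM) and inhibitor in DMSO, in 50 mM MES pH 6.0 with 5 mM Ca(OAc)2, 51.5 mM NaCl, 152 mM NaN3 at 37°C. Rates from continuous 400 nm absorbance of released CNP.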

[8] = tested on: Escherichia coli; experiment: Inhibition of Escherichia coli MurC ligase assessed as residual activity at 100 uM after 15 mins by Malachite green assay
[9] = molecular target: T4, Alpha-amylase 1A (Homo sapiens); experiment: Potency index, ratio of BAS 04880564 IC50 to compound IC50 for human salivary alpha-amylase
[10] = molecular target: T1, Pancreatic alpha-amylase; experiment: Inhibition of human pancreatic alpha-amylase
[11] = molecular target: T3, Pancreatic alpha-amylase (Homo sapiens); experiment: Inhibition of human pancreatic alpha-amylase using CNPG3 as substrate by spectrophotometric analysis in presence of 40 mM G3F as donor compound and 25 mM 5FIdoF as acceptor compound relative to control
[12] = molecular target: T2, Alpha-amylase 1A; experiment: Inhibition of human salivary alpha-amylase using GalG2CNP as substrate assessed as CNP liberation by spectrophotometric analysis
Procedure, shortened: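 Chromogenic kinetic assay with 2 nM HSA and 0.75-4 mM GalG2CNP in 50 mM MES pH 6.0 with 5 mM Ca(OAc)2, 51.5 mM NaCl, 152 mM NaN3, 37°C. Substrate and inhibitor (DMSO dilutions) were premixed and the reaction started by adding enzyme. CNP release was followed continuously at 400 nm. IC50 was taken from a four-parameter logistic fit of fractional activity versus inhibitor level, three repeats.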

[13] = molecular target: T2, Alpha-amylase 1A; experiment: Inhibition of human salivary alpha-amylase using rice starch as substrate after 12 mins by microplate reader analysis
[14] = molecular target: T2, Alpha-amylase 1A; experiment: Inhibition of human salivary alpha-amylase using GalG2CNP as substrate
[15] = Inhibition of malt alpha-amylase; settings: concentration not given here
[16] = molecular target: T1, Pancreatic alpha-amylase; experiment: Competitive inhibition of human pancreatic alpha-amylase by double reciprocal plot analysis
[17] = molecular target: T4, Alpha-amylase 1A (Homo sapiens); experiment: Mixed type inhibition of human salivary alpha-amylase using GalG2CNP as substrate by Lineweaver-Burk plot analysis; procedure, shortened: as §1
[18] = molecular target: T4, Alpha-amylase 1A (Homo sapiens); experiment: Inhibition of human salivary alpha-amylase using GalG2CNP as substrate at 200 uM by UV-Vis spectrophotometric analysis
Procedure, shortened: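 Single-concentration test at 200 μM inhibitor against human salivary α-amylase (2 nM) with GalG2CNP substrate, 50 mM MES pH 6.0 containing 5 mM Ca(OAc)2, 51.5 mM NaCl, 152 mM NaN3, 37°C. Chloronitrophenol liberation monitored continuously at 400 nm by UV-Vis spectrophotometry.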

[19] = molecular target: T1, Pancreatic alpha-amylase; experiment: Inhibition of human pancreatic alpha-amylase expressed in Pichia pastoris using amylase as substrate preincubated with substrate for 10 mins followed by protein addition measured every 5 mins by Dixon plot analysis

Compound: C[C@H]1O[C@H](O[C@H]2[C@H](O)[C@@H](O)[C@@H](O)O[C@@H]2CO)[C@H](O)[C@@H](O)[C@@H]1NC1=C[C@H](CO)[C@@H](O[C@H]2O[C@H](CO)[C@@H](O[C@H]3O[C@H](CO)[C@@H](O)[C@H](O)[C@H]3O)[C@H](O)[C@H]2O)[C@H](O)[C@H]1O
IC50 [2]: 2.59 µM

Compound: O=C(O)c1cc(Nc2nc(-c3ccc(O)cc3O)cs2)ccc1O
IC50 [5]: 347 µM | IC50 [6]: 423 µM

Compound: CN(C)c1ccc(Nc2nc(-c3ccc(O)cc3O)cs2)cc1
Inhibition mode [7]: Active | Activity [8]: 90% | IC50 [6]: 100 µM | Ratio IC50 [9]: 1.38

Compound: NS(=O)(=O)c1ccc(Nc2nc(-c3ccc(O)cc3O)cs2)cc1
IC50 [5]: 531 µM | IC50 [6]: 165 µM | Ratio IC50 [9]: 0.83

Compound: O=C(OC[C@H]1O[C@@H](OC(=O)c2cc(O)c(O)c(O)c2)[C@H](OC(=O)c2cc(O)c(O)c(O)c2)[C@@H](OC(=O)c2cc(O)c(O)c(O)c2)[C@@H]1OC(=O)c1cc(O)c(O)c(O)c1)c1cc(O)c(O)c(O)c1 [PENTAGALLOYL GLUCOSE]
IC50 [12]: 2.35 µM | Ki [3]: 2.6 µM

Compound: CC1OC(OC2C(CO)OC(OCC3OC(O)C(O)C(O)C3O)C(O)C2O)C(O)C(O)C1NC1C=C(CO)C(OC2OC(CO)C(OC3OC(CO)C(O)C(O)C3O)C(O)C2O)C(O)C1O (centres undefined)
Ki [10]: 0.012 µM

Compound: O=C(O[C@@H]1Cc2c(O)cc(O)cc2O[C@@H]1c1cc(O)c(O)c(O)c1)c1cc(O)c(O)c(O)c1 [EPIGALOCATECHIN GALLATE]
IC50 [13]: 1400 µM

Compound: CC1OC(OC2C(CO)OC(O)C(O)C2O)C(O)C(O)C1NC1C=C(CO)C(OC2OC(CO)C(OC3OC(C)C(NC4C=C(CO)C(O)C(O)C4O)C(O)C3O)C(O)C2O)C(O)C1O (centres undefined)
Ki [14]: 0.7 µM

Compound: COC1=C(O)C(=O)OC1C1COC(C)(C)O1 (centres undefined)
inhibition [15]: 0%

Compound: C[C@@H]1O[C@@H](O[C@@H]2CO[C@@H](Oc3c(O)cc(C4=C(O[C@@H]5O[C@@H](C)[C@H](O)[C@@H](O)[C@H]5O[C@@H]5O[C@H](COC(=O)/C=C/c6ccc(O)c(O)c6)[C@@H](O)[C@H](O)[C@H]5O[C@@H]5O[C@H](CO)[C@@H](O)[C@H](O)[C@H]5O)C(=O)c5c(O)cc(O)cc5C4)cc3O)[C@H](O)[C@H]2O)[C@H](O)[C@H](O)[C@H]1O
Ki [16]: 0.008 µM

Compound: COc1cc(/C=C/C(=O)OC[C@H]2O[C@@H](O[C@H]3[C@H](OC4=C(c5cc(O)c(O[C@@H]6OC[C@@H](O[C@@H]7O[C@@H](C)[C@H](O)[C@@H](O)[C@H]7O)[C@H](O)[C@H]6O)c(O)c5)Cc5cc(O)cc(O)c5C4=O)O[C@@H](C)[C@H](O)[C@H]3O)[C@H](O[C@@H]3O[C@H](CO)[C@@H](O)[C@H](O)[C@H]3O)[C@@H](O)[C@@H]2O)ccc1O
Ki [16]: 6.1 µM

Compound: CC(=O)c1cccc(Nc2nc(-c3ccc(O)cc3O)cs2)c1
Activity [8]: 83% | IC50 [6]: 100 µM | inhibition [17]: Active | Ratio IC50 [9]: 1.38

Compound: CC(=O)OCC(OC(C)=O)C1OC(O)=C(O)C1=O (centres undefined)
inhibition [15]: 99%

Compound: CC1=NN(c2ccccc2)C(=O)/C1=C(/NNC(=O)c1ccccc1O)c1ccccc1
inhibition [18]: inactive

Compound: C[C@@H]1O[C@@H](O[C@@H]2CO[C@@H](Oc3c(O)cc(C4=C(O[C@@H]5O[C@@H](C)[C@H](O)[C@@H](O)[C@H]5O[C@@H]5O[C@H](COC(=O)/C=C/c6ccc(O)cc6)[C@@H](O)[C@H](O)[C@H]5O[C@@H]5O[C@H](CO)[C@@H](O)[C@H](O)[C@H]5O)C(=O)c5c(O)cc(O)cc5C4)cc3O)[C@H](O)[C@H]2O)[C@H](O)[C@H](O)[C@H]1O
Ki [16]: 3.6 µM

Compound: C[C@H]1O[C@H](O[C@H]2[C@H](O)[C@@H](O)[C@@H](O[C@H]3[C@H](O)[C@@H](O)[C@@H](O[C@H]4[C@H](O)[C@@H](O)[C@@H](O[C@H]5[C@H](O)[C@@H](O)[C@@H](O)O[C@@H]5CO)O[C@@H]4CO)O[C@@H]3CO)O[C@@H]2CO)[C@H](O)[C@@H](O)[C@@H]1N[C@H]1C=C(CO)[C@@H](O[C@H]2O[C@H](CO)[C@@H](O[C@H]3O[C@H](C)[C@@H](N[C@H]4C=C(CO)[C@@H](O)[C@H](O)[C@H]4O)[C@H](O)[C@H]3O)[C@H](O)[C@H]2O)[C@H](O)[C@H]1O
Ki [19]: 0.0147 µM

Now from value to compound:

Ki [1]: 1800 µM
Compound: OC[C@H]1N/C(=N/O)[C@H](O)[C@@H](O)[C@@H]1O[C@H]1O[C@H](CO)[C@@H](O[C@H]2O[C@H](CO)[C@@H](O)[C@H](O)[C@H]2O)[C@H](O)[C@H]1O

Ki [3]: 0.19 µM
Compound: C[C@H]1O[C@H](O[C@H]2[C@H](O)[C@@H](O)[C@@H](OC[C@H]3OC4(NC(=S)NC4=O)[C@H](O)[C@@H](O)[C@@H]3O)O[C@@H]2CO)[C@H](O)[C@@H](O)[C@@H]1N[C@H]1C=C(CO)[C@@H](O)[C@H](O)[C@H]1O (some centres undefined)

inhibition [4]: 95%
Compound: OCC1OC(OC2C(CO)OC(OC3C(O)C(O)C(F)OC3(F)CO)C(O)C2O)C(O)C(O)C1O (centres undefined)

Ki [1]: 25 µM
Compound: CO[C@H]1[C@H](O)[C@@H](O)[C@@H](O[C@H]2[C@H](O)[C@@H](O)[C@@H](O[C@H]3[C@H](O)[C@@H](O)/C(=N\O)N[C@@H]3CO)O[C@@H]2CO)O[C@@H]1CO

Ki [10]: 0.075 µM
Compound: C[C@H]1O[C@H](O[C@H]2[C@H](O)[C@@H](O)[C@@H](O)O[C@@H]2CO)[C@H](O)[C@@H](O)[C@@H]1N[C@H]1C=C(CO)[C@@H](O)[C@H](O)[C@H]1O

inhibition [11]: 90%
Compound: OCC1OC(OC2C(O)C(O)C(F)OC2(F)CO)C(O)C(O)C1O (centres undefined)

Ki [10]: 0.012 µM
Compound: C[C@H]1O[C@H](O[C@H]2[C@H](O)[C@@H](O)[C@@H](OC[C@H]3O[C@@H](O)[C@H](O)[C@@H](O)[C@@H]3O)O[C@@H]2CO)[C@H](O)[C@@H](O)[C@@H]1N[C@H]1C=C(CO)[C@@H](O)[C@H](O)[C@H]1O

Ki [1]: 18000 µM
Compound: OC[C@H]1N/C(=N/O)[C@H](O)[C@@H](O)[C@@H]1O
